Results as given in ChEMBL document CHEMBL5154895, “Mechanistic Studies and In Vivo Efficacy of an Oxadiazole-Containing Antibiotic” (J Med Chem, 2022).
In brackets after ≈: the same amount, converted by molar mass. Activity calls are given as the source filed them. The rule behind the calls is not given here.

Legend:
[1] = test system: Staphylococcus aureus; experiment: Downregulation of hydrolase protein expression in Staphylococcus aureus measured after 2 hrs by LC-MS/MS analysis; format: functional
How it was run: (§1)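 S. aureus ATCC 25923 at OD600 0.6 was treated with compound or DMSO for 2 h at 37 °C, normalised to OD600 1.1, and washed in PBS. Cells were pressure-lysed in 100 mM ammonium bicarbonate, then acetone-precipitated, reduced with DTT, alkylated with iodoacetamide, and digested with trypsin/Lys-C. Peptides were desalted and run on LC-MS/MS. Label-free quantitation used proteins present in all 3 samples, filtered at p<0.05 against DMSO.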

[2] = test system: HaCaT; experiment: Cytotoxicity against human HaCaT cells assessed as reduction in cell viability measured upto 64 ug/ml incubated for 2 hrs by MTS assay; format: toxicity, cell-based; details: dose < 64 µg/ml
How it was run: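 Human keratinocytes exposed to compound at 16, 32, 64 and 128 μg/mL in sextuplicate for 2 hours at 37 °C with 5% CO2. DMSO served as the baseline control. MTS reagent added, then 3 h further incubation, and absorbance read at OD490.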

[3] = test system: Staphylococcus aureus; experiment: Antibacterial activity against vancomycin-resistant Staphylococcus aureus 12 assessed as inhibition of bacterial growth incubated for 18 to 20 hrs by broth microdilution method; format: functional; details: time 18-20 hrs
How it was run: (§2)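 Broth microdilution per CLSI. Inoculum was set to 0.5 McFarland and diluted in CAMHB to about 5×10^5 CFU/mL. Serial dilutions of agent were incubated aerobically at 37 °C for 18–20 h. MIC was read visually as the lowest concentration with complete growth inhibition.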

[4] = test system: Staphylococcus aureus; experiment: Upregulation of CHAP domain-containing protein expression in Staphylococcus aureus measured after 2 hrs by LC-MS/MS analysis; format: functional
How it was run: (§3)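 S. aureus ATCC 25923 at OD600 0.6 exposed to compound or DMSO control for 2 h at 37°C, normalized to OD600 1.1 and PBS-washed. Cells were pressure-cycling lysed in 100 mM ammonium bicarbonate, and 50 μg protein was acetone-precipitated, reduced and alkylated, then Trypsin/Lys-C digested and C18-desalted. About 1 μg peptides went to LC-MS/MS. Label-free quantitation kept proteins present in all 3 samples, filtered at p <0.05.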

[5] = test system: Staphylococcus aureus; experiment: Upregulation of heme uptake system protein IsdE expression in Staphylococcus aureus measured after 2 hrs by LC-MS/MS analysis; format: functional; how it was run: as §3
[6] = test system: Staphylococcus aureus; experiment: Downregulation of type VII secretion protein EsaB protein expression in Staphylococcus aureus measured after 2 hrs by LC-MS/MS analysis; format: functional; how it was run: as §3
[7] = test system: Staphylococcus aureus; experiment: Downregulation of peptide ABC transporter permease protein expression in Staphylococcus aureus measured after 2 hrs by LC-MS/MS analysis; format: functional; how it was run: as §3
[8] = test system: Staphylococcus aureus; experiment: Downregulation of SdrD protein expression in Staphylococcus aureus assessed as log2 of fold change in protein level measured after 2 hrs by LC-MS/MS analysis relative to control; format: functional; how it was run: as §1
[9] = test system: Staphylococcus aureus; experiment: Antibacterial activity against methicillin-resistant Staphylococcus aureus NRS 385 assessed as inhibition of bacterial growth incubated for 18 to 20 hrs by broth microdilution method; format: functional; details: time 18-20 hrs; how it was run: as §2
[10] = test system: Mus musculus; experiment: Acceleration of wound healing in methicillin-resistant Staphylococcus aureus USA300 infected Balb/c mouse model assessed as reduction in MCP-1 protein level in skin wounds administered topically twice daily 2 days post infection and measured after 5 days post compound treatment; format: functional, organism-based; details: time 5.0 day
How it was run: (§4)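 Mice had two 6-mm dorsal excisional wounds, each infected with 20 μL of 4.2×10^9 CFU/mL MRSA USA300 and covered with Tegaderm. Treatment began 2 days after infection (n=5 per group): 2% compound in petroleum jelly applied topically twice daily for 5 days. Right-wound homogenates in PBS were centrifuged, supernatants pooled per group, and protein normalised by BCA. Cytokines were measured by mouse cytokine array (pg/mL).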

[11] = test system: Staphylococcus aureus; experiment: Upregulation of 30S ribosomal protein S20 expression in Staphylococcus aureus measured after 2 hrs by LC-MS/MS analysis; format: functional; how it was run: as §3
[12] = test system: Staphylococcus aureus; experiment: Upregulation of GpmA protein expression in Staphylococcus aureus assessed as log2 of fold change in protein level measured after 2 hrs by LC-MS/MS analysis relative to control; format: functional; how it was run: as §3
[13] = test system: Staphylococcus aureus; experiment: Downregulation of ortho-poxovirus protein expression in Staphylococcus aureus measured after 2 hrs by LC-MS/MS analysis; format: functional; how it was run: as §3
[14] = test system: Mus musculus; experiment: Acceleration of wound healing in methicillin-resistant Staphylococcus aureus USA300 infected Balb/c mouse model assessed as reduction in TNF-alpha level in skin wounds administered topically twice daily 2 days post infection and measured after 5 days post compound treatment; format: functional, organism-based; details: time 5.0 day; how it was run: as §4
[15] = test system: Staphylococcus aureus; experiment: Antibacterial activity against Staphylococcus aureus ATCC 25923 assessed as inhibition of bacterial growth incubated for 18 to 20 hrs by broth microdilution method; format: functional; details: time 18-20 hrs
How it was run: (§5)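 Broth microdilution per CLSI. Inoculum at 0.5 McFarland, diluted in cation-adjusted Mueller Hinton broth to about 5 × 10^5 CFU/mL. Serial compound dilutions incubated aerobically at 37° C for 18–20 hours. MIC taken as the lowest concentration completely inhibiting visible growth.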

[16] = test system: Staphylococcus aureus; experiment: Downregulation of nucleoside permease protein expression in Staphylococcus aureus measured after 2 hrs by LC-MS/MS analysis; format: functional; how it was run: as §3
[17] = test system: Staphylococcus aureus; experiment: Downregulation of sodium ABC transporter ATP-binding protein expression in Staphylococcus aureus measured after 2 hrs by LC-MS/MS analysis; format: functional; how it was run: as §3
[18] = test system: Staphylococcus aureus; experiment: Downregulation of PgsA gene expression in Staphylococcus aureus ATCC 25923 assessed as reduction in […] at 0.25 ug/ml incubated for 2 hrs by RT-PCR analysis; format: functional; details: dose 0.25 µg/ml
How it was run: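 S. aureus ATCC 25923 at OD600 0.6 was treated in triplicate with 0.25 μg/mL compound or DMSO for 2 h at 37 °C and pelleted. Total RNA was analysed by real-time RT-PCR with pgsA primers, normalised to 16S rRNA. Significance was tested by Student's t-test.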

[19] = test system: Staphylococcus aureus; experiment: Upregulation of DUF4930 domain-containing protein expression in Staphylococcus aureus measured after 2 hrs by LC-MS/MS analysis; format: functional; how it was run: as §3
[20] = test system: Staphylococcus aureus; experiment: Downregulation of EsaA protein expression in Staphylococcus aureus assessed as log2 of fold change in protein level measured after 2 hrs by LC-MS/MS analysis relative to control; format: functional; how it was run: as §1
[21] = test system: Staphylococcus aureus; experiment: Downregulation of NarG protein expression in Staphylococcus aureus assessed as log2 of fold change in protein level measured after 2 hrs by LC-MS/MS analysis relative to control; format: functional; how it was run: as §1
[22] = test system: Staphylococcus aureus; experiment: Upregulation of DefA protein expression in Staphylococcus aureus assessed as log2 of fold change in protein level measured after 2 hrs by LC-MS/MS analysis relative to control; format: functional; how it was run: as §3
[23] = test system: Staphylococcus aureus; experiment: Antibacterial activity against Staphylococcus aureus MRSA ATCC 33592 assessed as inhibition of bacterial growth incubated for 18 to 20 hrs by broth microdilution method; format: functional; details: time 18-20 hrs; how it was run: as §5
[24] = test system: Staphylococcus aureus; experiment: Upregulation of zinc ABC transporter ATP-binding protein expression in Staphylococcus aureus measured after 2 hrs by LC-MS/MS analysis; format: functional; how it was run: as §3
[25] = test system: Staphylococcus aureus; experiment: Upregulation of L-serine dehydratase, iron-sulfurdependent subunit alpha expression in Staphylococcus aureus measured after 2 hrs by LC-MS/MS analysis; format: functional; how it was run: as §3
[26] = test system: Staphylococcus aureus; experiment: Downregulation of molybdenum ABC transporter ATP-binding protein expression in Staphylococcus aureus measured after 2 hrs by LC-MS/MS analysis; format: functional; how it was run: as §3
[27] = test system: Staphylococcus aureus; experiment: Downregulation of copper-translocating P-type ATPase protein expression in Staphylococcus aureus measured after 2 hrs by LC-MS/MS analysis; format: functional; how it was run: as §1
[28] = test system: Staphylococcus aureus; experiment: Upregulation of glycine cleavage system protein H expression in Staphylococcus aureus measured after 2 hrs by LC-MS/MS analysis; format: functional; how it was run: as §3

CC1CC(C)CN(S(=O)(=O)c2ccc(C(=O)Nc3nnc(-c4ccc(C(F)(F)F)cc4)o3)cc2)C1 (stereo not drawn)
Activity [1]: Active
Activity [2]: Non-Toxic
MIC [3]: 0.25 mg/L (≈ 0.492 µM)
Activity [4]: Active
Activity [5]: Active
Activity [6]: Active
Activity [7]: Active
log2FC [8]: -2
MIC [9]: 0.25 mg/L (≈ 0.492 µM)
Activity [10]: Active
Activity [11]: Active
log2FC [12]: 2.2
Activity [13]: Active
Activity [14]: Active
MIC [15]: 0.25 mg/L (≈ 0.492 µM)
Activity [16]: Active
Activity [17]: Active
Activity [18]: Active
Activity [19]: Active
log2FC [20]: -2
log2FC [21]: -2
log2FC [22]: 2
MIC [23]: 0.25 mg/L (≈ 0.492 µM)
Activity [24]: Active
Activity [25]: Active
Activity [26]: Active
Activity [27]: Active
Activity [28]: Active
